Data on eight molecules can be found in ChEMBL document CHEMBL4229550, “An antimycobacterial pleuromutilin analogue effective against dormant bacilli” (Bioorg Med Chem, 2018).

≈ marks a conversion by molar mass, not a printed value. Some results are limits rather than exact numbers.

For assay [1], the system named is Mycobacterium tuberculosis. As to the kind of experiment: Antibacterial activity against non-replicating Mycobacterium tuberculosis H37Rv harboring pFCA-luxAB preincubated for 10 days under anaerobic condition followed by incubation under ambient gaseous condition for 28 hrs by LORA. Type of assay: functional. Put shortly: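 Mtb H37Rv is electroporated with pFCA-luxAB and diluted in 7H12 broth to A570 0.03–0.05 (3,000–7,000 RLU per 100 µL). Cells are added to two-fold serial dilutions and held anaerobic (O2 <0.16%; 10% H2, 5% CO2, 85% N2) for 10 days. A 28 h recovery in 5% CO2 air follows, then luminescence is read.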

Assay [2] has as its system Mycobacterium tuberculosis. The assay can be described thus: Selectivity ratio of MIC for antibacterial activity against non-replicating Mycobacterium tuberculosis H37Rv harboring pFCA-luxAB to MIC100 for antibacterial activity against replicating Mycobacterium tuberculosis H37Rv. In kind it is functional.

Consider `CC[C@]1(C)C[C@@H](OC(=O)CSC(C)(C)CNC(=O)[C@H](N)CC(C)C)[C@]2(C)[C@H](C)CC[C@]3(CC[C@@H](O)[C@H]32)[C@@H](C)[C@@H]1O`, for which the minimum inhibitory concentration (MIC) in assay [1] was 1.2 µg/mL (≈ 2.06 µM). For the same molecule, the selectivity ratio in assay [2] stood at 1.45.
`NNC(=O)c1ccncc1` [ISONIAZID] yielded a minimal inhibitory concentration (MIC) in assay [1] of over 100 µg/mL. Also, the selectivity ratio in assay [2] is recorded as over 2500.
The matching figures for `C=C[C@]1(C)C[C@@H](OC(=O)CSC(C)(C)CNC(=O)[C@H](N)CC(C)C)[C@]2(C)[C@H](C)CC[C@]3(CCC(=O)[C@H]32)[C@@H](C)[C@@H]1O`: 1.98 µg/mL (≈ 3.42 µM) and 1.27.
The matching figures for `CC[C@]1(C)C[C@@H](OC(=O)CSC(C)(C)CNC(=O)[C@H](N)CC(C)C)[C@]2(C)[C@H](C)CC[C@]3(CCC(=O)[C@H]32)[C@@H](C)[C@@H]1O`: 1.04 µg/mL (≈ 1.79 µM) and 1.33.
`CC(=O)NC[C@H]1CN(c2ccc(N3CCOCC3)c(F)c2)C(=O)O1` [LINEZOLID] returned an MIC in assay [1] of 0.63 µg/mL (≈ 1.87 µM). Further, the selectivity ratio in assay [2] was 1.05.
For `C=C[C@]1(C)C[C@@H](OC(=O)CSC(C)(C)CNC(=O)[C@H](N)CC(C)C)[C@]2(C)[C@H](C)CC[C@]3(CC[C@@H](O)[C@H]32)[C@@H](C)[C@@H]1O`, in assay [1], the minimum inhibitory concentration (MIC) was 3.46 µg/mL (≈ 5.96 µM). For the same molecule, in assay [2], the selectivity ratio turned out to be 1.13.
In assay [1], `CC[C@@H](CO)NCCN[C@@H](CC)CO` [ETHAMBUTOL] showed a minimum inhibitory concentration (MIC) of over 100 µg/mL. For the same molecule, the selectivity ratio in assay [2] was over 128.
The matching figures for `C=C[C@]1(C)C[C@@H](OC(=O)CSC(C)(C)CNC(=O)[C@H](N)C(C)C)[C@]2(C)[C@H](C)CC[C@]3(CCC(=O)[C@H]32)[C@@H](C)[C@@H]1O` [VALNEMULIN]: 3.56 µg/mL (≈ 6.3 µM) and 1.14.

The term MIC denotes the least concentration at which growth counts as inhibited.
